From article PMC3974318 (Memórias do Instituto Oswaldo Cruz, 2013)
Entries after “also recorded” stand apart in the source; their conditions may differ.

How the values were obtained:
T. cruzi epimastigotes = details: extracellular replicative form; ref Izumi et al. (2012); cited from earlier work
[1] = system: intracellular trypanosomes; details: ref Izumi et al. 2012; cited from earlier work
Erythrocytes = experiment: Cytotoxic activity: haemolysis of erythrocytes; assay type: cell-based, Human; details: for toxicity to mammalian erythrocytes (lysis), in words: 3 h, 37 °C
Procedure, shortened: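 Blood from healthy human donors was defibrinated and washed in glycosylated saline. A 3% erythrocyte suspension in glycosylated saline was incubated with a range of test compound concentrations for 3 h at 37 °C. Supernatant absorbance at 550 nm was compared with 1% Triton X-100-treated wells to give percent haemolysis.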

[2] = system: promastigote forms of Leishmania amazonensis; experiment: Ultrastructural analysis by SEM and TEM; assay type: cell-based; details: 2.5 µg/mL, 72 h
[3] = system: axenic amastigote forms of L. amazonensis; experiment: Mitochondrial membrane potential by rhodamine 123, flow cytometry; assay type: cell-based, Leishmania amazonensis; details: 3 h, 32 °C, untreated cells 93.7%
[4] = system: axenic amastigotes of Leishmania amazonensis; experiment: Cell viability by propidium iodide staining, flow cytometry; assay type: cell-based
[5] = 100 µg/mL, 3 h, 32 °C, negative control 11.4%

SMILES	toxicity to mammalian erythrocytes (lysis), in words (Erythrocytes)	PI-positive events, upper left quadrant gated percentage [4, 5] [%]	Rh123 upper right gated population percentage ([3]; 100 µg/mL) [%]	also measured
C=C1CC[C@H]2C(C)(C)[C@@H](O)CC[C@]2(C)[C@H]1CC/C(C)=C/C(=O)O [Hydroxycopalic acid, 3β-hydroxylabda-8(20),13-dien-15-oic acid]	more toxic	–	–	ultrastructural changes in epimastigotes (T. cruzi epimastigotes): organelle disorganisation and membranous vacuole formation; inhibition of 50% against intracellular trypanosomes [1]: 0.6 µg/mL; ultrastructural changes (TEM) [2]: swollen mitochondria with the appearance of concentric membrane structures inside the organelle
N#CC(C#N)=NNc1cccc(Cl)c1 [CCCP, carbonyl cyanide m-chlorophenylhydrazone, reference compound]	–	–	–	Rh123 upper right gated population percentage ([3]; 200 µM): 53.1%
C=C1CC[C@@H]2C(C)(C)CCC[C@@]2(C)[C@@H]1CC/C(C)=C/C(=O)OC [Methyl copalate, methyl labd-8(20),13-dien-15-oate]	–	–	–	inhibition of 50% against intracellular trypanosomes [1]: 0.8 µg/mL
C=C1CC[C@@H]2[C@](C)(CCC[C@@]2(C)C(=O)O)[C@H]1CCc1ccoc1 [Polyaltic acid, 15,16-epoxylabda-8(20),13(16),14-trien-19-oic acid]	did not cause lysis except at the maximum concentration tested; also recorded: no toxicity was observed, except at the maximum concentration tested	–	–	–
C=C1CC[C@@H]2[C@](C)(CCC[C@@]2(C)C(=O)O)[C@H]1CC[C@H](C)CC(=O)O [Pinifolic acid, labd-8(20)-ene-15,18-dioic acid]	did not cause lysis except at the maximum concentration tested	68.4	32.4	toxicity to mammalian erythrocytes (lysis), in words (Erythrocytes; listed as pinifolic acid): no toxicity was observed, except at the maximum concentration tested
C[C@@H]1[C@H](O)[C@@H](C)/C=C/C=C/C=C/C=C/C=C/C=C/C=C/[C@H](O[C@@H]2O[C@H](C)[C@@H](O)[C@H](N)[C@@H]2O)C[C@@H]2O[C@](O)(C[C@@H](O)C[C@@H](O)[C@H](O)CC[C@@H](O)C[C@@H](O)CC(=O)O[C@H]1C)C[C@H](O)[C@H]2C(=O)O [Amphotericin B, reference compound]	–	–	–	PI-positive events, upper left quadrant gated percentage ([4]; positive control, concentration not given): 75.9%
C=C1CC[C@@H]2[C@](C)(CCC[C@]2(C)C(=O)O)[C@H]1CC/C(C)=C/C(=O)O [Agathic acid, labd-8(20)-13-dien-15,19-dioic acid]	–	63.4	27.5	–
C=C1C[C@@]23CC[C@H]4[C@@](C)(CCC[C@@]4(C)C(=O)O)[C@@H]2CC[C@@H]1C3 [Kaurenoic acid, kaur-16-ene-18-oic acid]	more toxic	60.8	24.4	selectivity index (SI) (Erythrocytes; figures fit CC50/IC50 promastigote): 5
